Data published in ChEMBL document CHEMBL3286184, “Antiplasmodial activity of synthetic ellipticine derivatives and an isolated analog” (Bioorg Med Chem Lett, 2014).
Counter-ions that a name gives are not always drawn. The source made the active and inactive calls. The rule behind the calls is not given here.

Key:
[1] = test system: Plasmodium falciparum; experiment: Antiplasmodial activity against drug susceptible Plasmodium falciparum 3D7 NF54 isolate in human erythrocytes assessed as growth inhibition after 48 hrs by optical microscopy; type: functional, organism-based; details: 3D7 NF54, 48 h
How it was run: (§1)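 Parasites were kept in continuous culture by the Trager and Jensen method. The microtest used 1–2% initial parasitemia and 3% hematocrit. Samples came from 5 mg/mL DMSO stocks, serially diluted in complete medium and added to parasitized red cells in triplicate. Plates were incubated 48 h at 37°C and read by optical microscopy. Growth inhibition % = 100[1 − (parasitemia with sample/parasitemia of untreated controls)].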

[2] = test system: Plasmodium berghei; experiment: Antimalarial activity against Plasmodium berghei infected in mouse assessed as suppression of parasitemia at 10 mg/kg, po after 5 to 7 days; type: functional
[3] = Cytotoxicity against mouse macrophages after 18 hrs by MTT assay; type: cell-based; details: Macrophage
[4] = Selectivity index, ratio of IC50 for mouse macrophages to IC50 for Plasmodium falciparum
[5] = test system: Plasmodium berghei; experiment: Antimalarial activity against Plasmodium berghei infected in mouse assessed as suppression of parasitemia at 50 mg/kg, po after 5 to 7 days; type: functional
[6] = test system: Plasmodium falciparum; experiment: Antiplasmodial activity against Plasmodium falciparum; type: functional, organism-based
How it was run: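 P. falciparum (K1 and 3D7) kept in continuous Trager–Jensen culture and tested at 1–2% initial parasitemia and 3% hematocrit. DMSO stocks (5 mg/mL) were diluted in complete medium across a 100–0.006 range and tested in triplicate for 48 h at 37°C. Growth was read by optical microscopy as IGP% = 100[1 − (parasitemia with sample / untreated control parasitemia)].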

[7] = test system: Plasmodium falciparum; experiment: Antiplasmodial activity against multi-drug resistant Plasmodium falciparum K1 in human erythrocytes assessed as growth inhibition after 48 hrs by optical microscopy; type: functional, organism-based; details: K1, 48 h; how it was run: as §1
[8] = test system: MRC5; experiment: Cytotoxicity against human MRC5 cells after 48 hrs by Alamar blue assay; type: cell-based; details: MRC5, 48 h
How it was run: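 MRC-5 fetal lung fibroblasts were grown in DMEM with 10% FBS, 2 mM glutamine and penicillin/streptomycin at 37°C under 5% CO2, seeded at 10^4 cells/well, and dosed with DMSO-dissolved compounds after 24 h for 48 h. Negative controls had 0.1% DMSO. Alamar Blue was added 2 h before the end, with fluorescence read at 530–560 nm excitation and 590 nm emission.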

[9] = test system: Plasmodium berghei; experiment: Antimalarial activity against Plasmodium berghei infected in mouse assessed as total elimination of parasitemia at 50 mg/kg, po after 5 to 7 days; type: functional, organism-based; set-up: dose 50 mg/kg
[10] = test system: Plasmodium berghei; experiment: Antimalarial activity against Plasmodium berghei infected in mouse assessed as mouse mean survival time at 50 mg/kg, po; type: functional
[11] = test system: Plasmodium berghei; experiment: Antimalarial activity against Plasmodium berghei infected in mouse assessed as suppression of parasitemia at 10 mg/kg, po by Peters 4 day suppressive test; type: functional; details: 96 h

## Cc1nccc2c(C)c3[nH]c4ccccc4c3cc12
[1]
  IC50: 1200 nM
[2]
  inhibition in vivo at 10 mg/kg: 48%
[3]
  IC50: > 140000 nM
[4]
  Ratio IC50: >290
[5]
  inhibition in vivo at 50 mg/kg: 90%

## COc1ccc2[nH]c3c(C)c4ccncc4c(C)c3c2c1
[6]; Plasmodium falciparum
  IC50: 1150 nM

## C=C[C@H]1CN2CC[C@H]1C[C@H]2[C@H](O)c1ccnc2ccc(OC)cc12 [QUININE SULFATE]
[1]
  IC50: 150 nM
[3]
  IC50: > 140000 nM
[7]
  IC50: 120 nM

## Cc1c2ccncc2c(C)c2c1[nH]c1c([N+](=O)[O-])cccc12
[1]
  IC50: 17000 nM
[7]
  IC50: 13000 nM
[8]
  IC50: > 50 µg/mL

## Cc1c2ccncc2c(C)c2c1[nH]c1ccccc12 [listing 1 of 2 here]
[9]
  inhibition: Active

## Cc1c2ccncc2c(C)c2c1[nH]c1ccccc12 [listing 2 of 2 here]
[6]
  IC50: 600 nM

## Cc1c2ccncc2c(C)c2c1[nH]c1ccc([N+](=O)[O-])cc12
[7]
  IC50: 550 nM

## Cc1c2ccncc2c(C)c2c1[nH]c1ccc(O)cc12
[6]; Plasmodium falciparum
  IC50: 300 nM

## Cc1c2ccncc2c(C)c2c1[nH]c1ccccc12 [ELLIPTECINE]
[10]
  MST: >40 days
[1]
  IC50: 350 nM
[3]
  IC50: > 140000 nM
[6]; Plasmodium falciparum
  IC50: 1130 nM
[7]
  IC50: 810 nM
[4]
  Ratio IC50: >290
[11]
  inhibition in vivo at 10 mg/kg: 70%

## CCN(CC)CCCC(C)Nc1ccnc2cc(Cl)ccc12 (stereo not drawn) [CHLOROQUINE PHOSPHATE]
[3]
  IC50: > 140000 nM

## Cc1c2c(c(C)c3c1[nH]c1ccccc13)C=NCC2
[6]; Plasmodium falciparum
  IC50: 1010 nM

## Cc1c2c(c(C)c3c1[nH]c1ccccc13)CN(C)CC2
[1]
  IC50: 13000 nM
[7]
  IC50: 4200 nM
[8]
  IC50: > 50 µg/mL
